Measured values from ChEMBL document CHEMBL4602646, “Design, synthesis and discovery of andrographolide derivatives against Zika virus infection” (Eur J Med Chem, 2020).

How the values were obtained:
[1] = tested on: Zika virus; test: Antiviral activity against Zika virus PRVABC-59 infected in human SNB19 cells assessed as reduction in viral titer incubated for 24 hrs by viral titer assay; type: functional, organism-based, SNB-19
Procedure, shortened: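 SNB-19 glioblastoma cells seeded 1 day ahead and pretreated 1 h with graded compound concentrations (final DMSO 0.1%). Infected with C6/36-derived PRVABC59 at MOI 1; supernatants taken 24 h post-infection. Virus titred by focus-forming unit assay on confluent Vero monolayers: 2 h inoculation, methylcellulose overlay for 48 h, PFA fixation, 4G2 antibody then HRP secondary, DAB–nickel, foci counted. Niclosamide reference included each run.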

[2] = (§1) Cytotoxicity against human SNB19 cells assessed as reduction in cell viability incubated for 24 hrs by MTT assay; type: cell-based, SNB-19; conditions: SNB19 cells
Procedure, shortened: (§2)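 MTT viability readout. Cells plated at 1.0 ×10⁴ per well overnight, then exposed to compounds, with 0.1% DMSO vehicle as control: SNB-19 for 24 h, Vero for 48 h. MTT at 0.5 mg/mL final, 4 h at 37 °C; formazan dissolved in DMSO, absorbance at 570 nm. CC₅₀ from % viability versus control; each concentration repeated 3 times independently.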

[3] = (§3) Cytotoxicity against African green monkey Vero cells assessed as reduction in cell viability incubated for 48 hrs by MTT assay; type: cell-based; conditions: chlorocebus sabaeus, Vero cells; procedure, shortened: as §2
[4] = tested on: SNB-19; test: as §1; type: cell-based; conditions: snb-19, 24 h; procedure, shortened: as §2
[5] = Selectivity index, ratio of CC50 for human SNB19 cells to EC50 for Zika virus PRVABC-59; type: toxicity; conditions: read-out: Ratio CC50/EC50
Procedure, shortened: (§4)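 Selectivity index taken as CC₅₀ over EC₅₀. CC₅₀ comes from MTT in Vero (48 h) or SNB-19 (24 h) cells. EC₅₀ comes from the ZIKV PRVABC59 titer-reduction assay in SNB-19 cells (MOI 1, 24 h, focus-forming units on Vero).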

[6] = tested on: Vero; test: as §3; type: cell-based; conditions: chlorocebus sabaeus, vero, 48 h; procedure, shortened: as §2
[7] = Selectivity index, ratio of CC50 for African green monkey Vero cells to EC50 for Zika virus PRVABC-59; type: toxicity; conditions: read-out: Ratio CC50/EC50; procedure, shortened: as §4
[8] = Zika virus, PRVABC-59, SNB-19, 24 h, read-out: EC50

Row | Structure (SMILES) | EC50 ([1]; snb-19) | CC50 at 24 h [2] [µM] | CC50 at 48 h [3] [µM] | EC50 [1, 8] [µM] | CC50 [4] [µM] | selectivity ratio [5] | CC50 [6] [µM] | selectivity ratio [7]
1 | C=C1CC[C@@H]2[C@]3(C)COC(C)(C)O[C@@H]3CC[C@@]2(C)[C@@H]1C/C=C1/C(=O)OC[C@H]1Oc1c(Cl)cc(Cl)c2cccnc12 | Not Active | 63.5 | 58.6 | – | – | – | – | –
2 | C=C1CC[C@@H]2[C@]3(C)COC(C)(C)O[C@@H]3CC[C@@]2(C)[C@@H]1C/C=C1/C(=O)OC[C@@H]1Oc1cccc2ccc(C)nc12 | – | – | – | 8.5 | 78.4 | 9.2 | 55.9 | 6.6
3 | C=C1CC[C@@H]2[C@](C)(COC(C)=O)[C@H](O)CC[C@@]2(C)[C@@H]1C/C=C1/C(=O)OC[C@@H]1Oc1c(Cl)cc(Cl)c2cccnc12 | Not Active | 39.3 | 51.9 | – | – | – | – | –
4 | C=C1CC[C@H]2[C@@](C)(CCC(=O)[C@@]2(C)COC(C)=O)[C@@H]1C/C=C1/C(=O)OC[C@@H]1Oc1c(Cl)cc(Cl)c2cccnc12 | – | – | – | 24.6 | 72 | 2.9 | 57.4 | 2.3
5 | C=C1CC[C@H]2[C@@](C)(CCC(=O)[C@@]2(C)COC(C)=O)[C@@H]1C/C=C1/C(=O)OC[C@@H]1Oc1cccc2cccnc12 | Not Active | 21.9 | 12.8 | – | – | – | – | –
6 | C=C1CC[C@@H]2[C@]3(C)COC(C)(C)O[C@@H]3CC[C@@]2(C)[C@@H]1C/C=C1/C(=O)OC[C@@H]1Oc1c(Cl)cc(Cl)c2cccnc12 | Not Active | 39.3 | 55.9 | – | – | – | – | –
7 | C=C1CC[C@@H]2[C@](C)(COC(C)=O)[C@H](O)CC[C@@]2(C)[C@@H]1C/C=C1/C(=O)OC[C@@H]1Oc1cccc2cccnc12 | Not Active | 49.5 | 27.5 | – | – | – | – | –
8 | C=C1CC[C@H]2[C@@](C)(CCC(=O)[C@@]2(C)COC(C)=O)[C@@H]1C/C=C1/C(=O)OC[C@H]1Oc1cccc2ccc(C)nc12 | Not Active | > 100 | 72.4 | – | – | – | – | –
9 | C=C1CC[C@@H]2[C@](C)(COC(C)=O)[C@H](O)CC[C@@]2(C)[C@@H]1C/C=C1/C(=O)OC[C@H]1Oc1c(Cl)cc(Cl)c2cccnc12 | – | – | – | 4.5 | 88.7 | 19.7 | 85 | 18.9
10 | C=C1CC[C@H]2[C@@](C)(CCC(=O)[C@@]2(C)COC(C)=O)[C@@H]1C/C=C1/C(=O)OC[C@@H]1Oc1cccc2ccc(C)nc12 | Not Active | 51.7 | 46.7 | – | – | – | – | –
11 | C=C1CC[C@@H]2[C@]3(C)COC(C)(C)O[C@@H]3CC[C@@]2(C)[C@@H]1C/C=C1/C(=O)OC[C@H]1Oc1cccc2ccc(C)nc12 | – | – | – | 16.6 | 66.5 | 4 | 65.3 | 3.9
12 | C=C1CC[C@@H]2[C@]3(C)COC(C)(C)O[C@@H]3CC[C@@]2(C)[C@@H]1C/C=C1/C(=O)OC[C@H]1Oc1cccnc1[N+](=O)[O-] | Not Active | 46.5 | 26.2 | – | – | – | – | –
13 | C=C1CC[C@H]2[C@@](C)(CCC(=O)[C@@]2(C)COC(C)=O)[C@@H]1C/C=C1/C(=O)OC[C@H]1Oc1c(Cl)cc(Cl)c2cccnc12 | Not Active | > 100 | 64.7 | – | – | – | – | –
14 | C=C1CC[C@@H]2[C@](C)(COC(C)=O)[C@H](O)CC[C@@]2(C)[C@@H]1C/C=C1/C(=O)OC[C@H]1Oc1cccc2ccc(C)nc12 | Not Active | > 100 | 50.6 | – | – | – | – | –
15 | C=C1CC[C@@H]2[C@](C)(CO)[C@H](O)CC[C@@]2(C)[C@@H]1C/C=C1/C(=O)OC[C@@H]1Oc1c(Cl)cc(Cl)c2cccnc12 | – | – | – | 13.3 | > 100 | > 7.5 | > 100 | > 7.5
16 | C=C1CC[C@@H]2[C@]3(C)COC(C)(C)O[C@@H]3CC[C@@]2(C)[C@@H]1C/C=C1/C(=O)OC[C@@H]1Oc1cccc2cccnc12 | – | – | – | 25.9 | 21.1 | 0.82 | 22 | 0.85
17 | C=C1CC[C@@H]2[C@](C)(CO)[C@H](O)CC[C@@]2(C)[C@@H]1C/C=C1/C(=O)OC[C@H]1Oc1ccnc2ccccc12 | – | – | 22.8 | 11 | 60.1 | 5.5 | – | 2.1
18 | C=C1CC[C@@H]2[C@](C)(COC(C)=O)[C@H](O)CC[C@@]2(C)[C@@H]1C/C=C1/C(=O)OC[C@@H]1Oc1cccc2ccc(C)nc12 | Not Active | 65.9 | 46.5 | – | – | – | – | –
19 | C=C1CC[C@@H]2[C@](C)(CO)[C@H](O)CC[C@@]2(C)[C@@H]1C/C=C1/C(=O)OC[C@@H]1Oc1cccc2cccnc12 | – | – | 20.8 | 1.3 | 22.7 | 17.5 | – | 16.1
20 | C=C1CC[C@@H]2[C@](C)(CO)[C@H](O)CC[C@@]2(C)[C@@H]1C/C=C1/C(=O)OC[C@H]1Oc1cccnc1[N+](=O)[O-] | – | – | – | 12.5 | 67.7 | 5.4 | 37.7 | 3
21 | C=C1CC[C@@H]2[C@](C)(CO)[C@H](O)CC[C@@]2(C)[C@@H]1C/C=C1/C(=O)OC[C@H]1Oc1cccc2ccc(C)nc12 | Not Active | > 100 | 61.4 | – | – | – | – | –
22 | C=C1CC[C@@H]2[C@](C)(CO)[C@H](O)CC[C@@]2(C)[C@@H]1C/C=C1/C(=O)OC[C@@H]1Oc1cccc2ccc(C)nc12 | – | – | – | 25.8 | > 100 | > 3.9 | 99.8 | 3.9
23 | C=C1CC[C@@H]2[C@](C)(CO)[C@H](O)CC[C@@]2(C)[C@@H]1C/C=C1/C(=O)OC[C@H]1Oc1c(Cl)cc(Cl)c2cccnc12 | – | – | – | 7.8 | 85.2 | 10.9 | – | 7.5
24 | C=C1CC[C@@H]2[C@](C)(CO)[C@H](O)CC[C@@]2(C)[C@@H]1C/C=C1/C(=O)OC[C@@H]1Oc1ccnc2ccccc12 | Not Active | 61.2 | 20.7 | – | – | – | – | –
